In ChEMBL document CHEMBL1138019, “Synthesis and antitumor activity of 4-hydroxycoumarin derivatives” (Bioorg Med Chem Lett, 2004):

Assays:
Type in all cases: functional, cell-based
XF498 [1] = experiment: Concentration required for inhibiting proliferation of human brain tumor cell line XF 498 after 72 hr of incubation was determined; settings: XF498, 72 h
Outline: (§1)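 SRB assay. Cells were passaged with trypsin-EDTA, seeded at 1–2 · 10^4 cells/well and grown for 24 h. Compounds dissolved in culture medium were added in triplicate and incubated 48 h at 37 C, 5% CO2. Cells were fixed with 10% cold TCA, stained with 0.4% SRB in 1% acetic acid, and the dye was solubilized in 10 mM Tris base (pH 10.5). Absorbance was read at 520 nm. IC50 is the concentration giving 50% inhibition.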

HCT-15 = experiment: Concentration required for inhibiting proliferation of human colon tumor cell line HCT-15 after 72 hr of incubation was determined; settings: HCT-15, 72 h; outline: as §1
SK-MEL-2 [2] = experiment: Concentration required for inhibiting proliferation of human melanoma tumor cell line SK-MEL-2 after 72 hr of incubation was determined; settings: SK-MEL-2, 72 h; outline: as §1
A549 = experiment: Concentration required for inhibiting proliferation of human lung tumor cell line A549 after 72 hr of incubation was determined; settings: A549, 72 h; outline: as §1
SK-OV-3 = experiment: Concentration required for inhibiting proliferation of human ovarian tumor cell line SK-OV-3 after 72 hr of incubation was determined; settings: SK-OV-3, 72 h; outline: as §1
XF498 [3] = experiment: Concentration required for inhibiting proliferation of human brain tumor cell line XF 498 by 50% after 72 hr of incubation was determined; settings: XF498, 72 h; outline: as §1
SK-MEL-2 [4] = experiment: Concentration required for inhibiting proliferation of human melanoma tumor cell line SK-MEL-2 by 50% after 72 hr of incubation was determined; settings: SK-MEL-2, 72 h; outline: as §1

IC50 (HCT-15) [µM]	IC50 (SK-MEL-2 [2]) [µM]	IC50 (A549) [µM]	IC50 (SK-OV-3) [µM]	SMILES	IC50 (XF498 [1]) [µM]	IC50 (XF498 [3]) [µM]	IC50 (SK-MEL-2 [4]) [µM]
6.71	8.51	8.13	5.74	CCC1(c2ccccc2)CC(=O)C(C(CC(=O)c2ccc(-c3ccc(Br)cc3)cc2)c2ccccc2)=C(O)O1 (stereo not given)	6.59	–	–
8.59	8.54	9.18	5.69	CC1(c2ccccc2)CC(=O)C(C(CC(=O)c2ccc(-c3ccc(Br)cc3)cc2)c2ccccc2)=C(O)O1 (stereo not given)	6.73	–	–
> 10	> 10	> 10	> 10	CCC1(c2ccccc2)CC(=O)C(C2CC(c3ccc(-c4ccc(Br)cc4)cc3)Cc3ccccc32)=C(O)O1 (stereo not given)	> 10	–	–
> 10	> 10	> 10	> 10	CCC1(c2ccccc2)CC(=O)C(C2CC(c3ccc(OCc4ccc(C(F)(F)F)cc4)cc3)Cc3ccccc32)=C(O)O1 (stereo not given)	> 10	–	–

The next lines start with the compound.

SMILES	IC50 (HCT-15) [µM]	IC50 (SK-MEL-2 [2]) [µM]	IC50 (A549) [µM]	IC50 (SK-OV-3) [µM]	IC50 (XF498 [1]) [µM]	IC50 (XF498 [3]) [µM]	IC50 (SK-MEL-2 [4]) [µM]
CCCC1(c2ccccc2)CC(=O)C(C(CC(=O)c2ccc(-c3ccc(Br)cc3)cc2)c2ccccc2)=C(O)O1 (stereo not given)	> 10	> 10	> 10	> 10	> 10	–	–
COc1cc([C@@H]2c3cc4c(cc3[C@@H](O[C@@H]3O[C@@H]5CO[C@@H](C)O[C@H]5[C@H](O)[C@H]3O)[C@H]3COC(=O)[C@H]23)OCO4)cc(OC)c1O [ETOPOSIDE]	1.45	–	1.06	3.46	–	3.14	4.13
CCCC1(CCc2ccccc2)CC(=O)C(C2CC(c3ccc(-c4ccc(Br)cc4)cc3)Cc3ccccc32)=C(O)O1 (stereo not given)	> 10	> 10	> 10	> 10	> 10	–	–
CCC1(c2ccccc2)CC(=O)C(C2CC(c3ccc(OC)cc3)Cc3ccccc32)=C(O)O1 (stereo not given)	> 10	> 10	> 10	> 10	> 10	–	–
COc1ccc(C2Cc3ccccc3C(C3=C(O)OC(C)(c4ccccc4)CC3=O)C2)cc1 (stereo not given)	> 10	> 10	> 10	> 10	> 10	–	–
CC1(c2ccccc2)CC(=O)C(C2CC(c3ccc(-c4ccc(Br)cc4)cc3)Cc3ccccc32)=C(O)O1 (stereo not given)	1.31	2.05	1.83	1.8	1.36	–	–
